Experimental data of several laboratories.
Compare with care: the assays were run in different laboratories.
Target: Mitogen-activated protein kinase 4 (MAPK4, Homo sapiens, UniProt P31152)

| Compound | effect on | method | concentration | remaining binding |
| --- | --- | --- | --- | --- |
| Nc1ncc2c(n1)-c1c([nH]c3ccc(C#CC4CC4)cc13)CCCC2 | binding | competition with immobilised ligand | 1 µM | 96% |
| O=C(NCC1CCOCC1)c1n[nH]cc1NC(=O)c1c(F)cccc1F | binding | competition with immobilised ligand | 1 µM | 99% |
| c1ccc(N2CCN(Cc3nc4ccccc4[nH]3)CC2)nc1 | binding | competition with immobilised ligand | 1 µM | 100% |
| CC1CCCN1c1nccc(-c2cnn3ncccc23)n1 (stereo not drawn) | binding | – | 1 µM | 100% |
| FC(F)(F)Oc1cccc(-c2cnc3ccc(-c4ccncc4)nn23)c1 | cell-free assay | competition with immobilised ligand | 5 µM | 100% |
| CNC(=O)[C@@H]1CC[C@@H](n2c(-c3ccc4cnccc4c3)nc3ccc(C(=O)NCc4cccc(C(N)=O)c4)cc32)C1 | binding | competition with immobilised ligand | 1 µM | 100% |
| C[C@H]1CCN(c2nccc(-c3cnn4ncccc34)n2)C1 | binding | – | 1 µM | 93% |
| Cc1cnc(Nc2ccc(C(=O)N3CCC(N4CCCC4)CC3)cc2)nc1-c1cc2ccccc2s1 | binding | competition with immobilised ligand | 1 µM | 39% |
| N[C@H]1CCN(c2nccc(-c3cnn4ncccc34)n2)C1 | binding | – | 1 µM | 100% |
| Cn1nc(C(F)(F)F)cc1-c1cnc(N2CCc3cc(S(=O)(=O)Nc4c(F)cc(Cl)cc4F)cc(N4CCCC4=O)c32)nc1 | cell-free assay | competition with immobilised ligand | 1 µM | 100% |
| CN(C)c1ncc(F)c(-c2cnn3ncccc23)n1 | binding | – | 1 µM | 100% |
| O=C(Nc1cnc(Oc2ccc(F)cc2)nc1)N1CCc2ncccc2[C@@H]1c1ccc(F)cc1 | cell-free assay | competition with immobilised ligand | 1 µM | 95% |
| C[C@@H](c1ccc(-n2cnc3c(N)ncnc32)cc1)N1CCc2nn(C)c(Cc3ccccc3)c2C1=O | binding | competition with immobilised ligand | 0.1 µM | 87% |
| CC(=O)c1c(NS(C)(=O)=O)c2cc(-c3ccc(Cl)cc3)c(-c3ccc(Cl)cc3Cl)nc2n(C)c1=O | cell-free assay | competition with immobilised ligand | 1 µM | 100% |
| CCN1CCN(Cc2ccc(C(=O)Nc3ccc(C)c(Oc4ccc5c(c4)CC(=O)N5)c3)cc2C(F)(F)F)CC1 | binding | competition with immobilised ligand | 1 µM | 100% |
| CN(C)c1nccc(-c2cnn3ncccc23)n1 | binding | – | 1 µM | 100% |
| CO[C@@H](C)c1c(Nc2ccc([C@@H](N(C)C(=O)C3CCS(=O)(=O)CC3)C(F)(F)F)cc2)cnc2cc(Cl)nn12 | cell-free assay | competition with immobilised ligand | 1 µM | 100% |
| O=C(c1ccc(Nc2ncc(Cl)c(-c3ccc(Cl)s3)n2)cc1)N1CCC(N2CCCC2)CC1 | binding | competition with immobilised ligand | 1 µM | 0.3% |
| Cc1cnn2ncc(-c3ccnc(N(C)C)n3)c2c1 | binding | – | 1 µM | 94% |
| CCCOc1ccc([C@H]2[C@H](C(=O)O)[C@@H](c3ccc4c(c3)OCO4)CN2CC(=O)Nc2c(CC)cccc2CC)cc1 | cell-free assay | competition with immobilised ligand | 1 µM | 93% |
| O=C(c1ccc(Nc2nccc(-c3cc4ccccc4s3)n2)cc1)N1CCC(N2CCCC2)CC1 | binding | competition with immobilised ligand | 1 µM | 74% |
